Assay [1] can be described thus: Her2 expression decrease, cell viability multiplex – SKBR3 breast tumor cells, AlphaScreen, ATP viability, primary screen (AID 461).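 For Her2 level: lower value means less Her2 protein in the cells.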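 For viability: percent of carrier control wells set as 100% viability.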 To be noted: SKBR3 Her2 protein level, 18-24 h, measured here: SKBR3 viability, ATP luminescence, at 10 µM.
For assay [2], the target named is Receptor tyrosine-protein kinase erbB-2 (Homo sapiens) (UniProt P04626). The assay is described as above. To be noted: 18-24 h, at 10 µM, stronger effect = lower value.
Receptor tyrosine-protein kinase erbB-2 (Homo sapiens), sequence (P04626 whole entry, looked up): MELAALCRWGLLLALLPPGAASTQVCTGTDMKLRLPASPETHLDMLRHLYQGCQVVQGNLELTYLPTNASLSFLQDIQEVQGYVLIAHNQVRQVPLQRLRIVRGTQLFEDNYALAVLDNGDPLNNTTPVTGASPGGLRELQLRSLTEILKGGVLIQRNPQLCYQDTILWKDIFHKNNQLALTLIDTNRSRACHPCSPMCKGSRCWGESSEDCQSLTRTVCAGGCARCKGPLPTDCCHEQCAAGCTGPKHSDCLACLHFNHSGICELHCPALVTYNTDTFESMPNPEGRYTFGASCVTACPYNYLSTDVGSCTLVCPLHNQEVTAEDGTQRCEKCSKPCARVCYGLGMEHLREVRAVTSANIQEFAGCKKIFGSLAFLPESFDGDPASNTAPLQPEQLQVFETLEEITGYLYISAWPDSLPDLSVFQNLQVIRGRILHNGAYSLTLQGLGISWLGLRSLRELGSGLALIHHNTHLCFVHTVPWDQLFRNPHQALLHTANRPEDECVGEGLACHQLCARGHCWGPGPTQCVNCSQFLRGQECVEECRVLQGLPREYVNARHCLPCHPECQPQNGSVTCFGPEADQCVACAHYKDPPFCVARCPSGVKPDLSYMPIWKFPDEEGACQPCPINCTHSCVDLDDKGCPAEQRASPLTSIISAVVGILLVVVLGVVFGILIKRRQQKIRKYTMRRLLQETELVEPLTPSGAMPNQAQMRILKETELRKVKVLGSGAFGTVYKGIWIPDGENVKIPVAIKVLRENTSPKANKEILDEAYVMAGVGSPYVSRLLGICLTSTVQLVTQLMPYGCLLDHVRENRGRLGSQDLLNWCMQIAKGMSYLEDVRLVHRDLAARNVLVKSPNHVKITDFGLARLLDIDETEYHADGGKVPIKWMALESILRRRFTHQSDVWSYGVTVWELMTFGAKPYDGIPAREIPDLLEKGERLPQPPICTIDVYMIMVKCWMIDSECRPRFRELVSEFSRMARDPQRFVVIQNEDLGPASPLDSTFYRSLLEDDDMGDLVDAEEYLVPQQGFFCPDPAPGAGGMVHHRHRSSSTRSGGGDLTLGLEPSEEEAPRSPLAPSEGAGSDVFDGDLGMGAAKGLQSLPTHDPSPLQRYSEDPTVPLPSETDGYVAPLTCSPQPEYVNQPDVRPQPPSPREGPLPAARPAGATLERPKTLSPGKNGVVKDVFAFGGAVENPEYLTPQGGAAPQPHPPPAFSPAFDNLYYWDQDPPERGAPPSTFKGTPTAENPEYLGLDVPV
A short description of assay [3]: reduced viability of SK-BR-3 breast cancer cells – cell-based, 24 h, human, pilot screen (AID 572;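 active = viability at or below 10% of carrier control in both of two separate runs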;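 note: compound exposure lasted between 18 and 24 h rather than exactly 24 h; 100% = carrier-treated control wells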). To be noted: SK-BR-3 viability, CellTiter-Glo luminescence, at 10 µM, stronger effect = lower value.
Assay [4] is described as follows: HUVEC growth inhibition – cell-based, human, primary screen (AID 575;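 active = viability at or below 30% in both replicate assays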;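 note: 100% = median of untreated cell wells with 0.1% DMSO on each plate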). To be noted: HUVEC proliferation, CellTiter-Glo luminescence, 72 h; at 10 µM; stronger effect = lower value. Summed up: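 Assay system: primary human umbilical vein endothelial cells / Buffer or medium: endothelial basal medium with 2% FBS plus growth supplements / Compound dosing: one dose, 10 µM final, 0.1% DMSO / Timing: 72 h treatment at 37 °C / Signal: CTG luminescence / Benchmarks: 32 DMSO-only cell-control wells (high), 32 MePR drug-control wells (low) per plate / Plate: collagen-coated 384-well format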

Assay [5] can be described thus: H69AR cell proliferation blockers – human, duplicate replicates, primary screen (AID 580;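 active = viability at or under a set limit in both replicates, limit being median viability minus 3 SD, cut at about 48% in these data, passing the limit was not always enough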;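 note: 100% = mean luminescence of untreated wells and 0% = no signal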). To be noted: H69AR lung tumor cells viability, ATP luminescence, 72 h; at 10 µM; stronger effect = lower value.
Assay [6] in a line: MRP1 drug-resistance reversers in H69AR cells – cell-based, doxorubicin co-treatment, pilot screen (AID 601;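 active = viability loss from added drug above about 55%, and viability with drug at most 40%, in both replicates, limit read from the data, passing the limit was not always enough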). To be noted: CellTiter-Glo, 72 h, at 10 µM; for differential viability (reversal): stronger effect = higher value.
The nature of assay [7]: yeast transport mutant growth inhibition pilot in 384-well plates, post-Golgi transport modulator project (AID 636; in the data active = inhibition above about 31%). To be noted: absorbance 615 nm, about 18 h, stronger effect = higher value.
A short description of assay [8]: growth suppression of yeast trafficking mutant, preliminary HTS, modulators of trafficking downstream of Golgi apparatus project, 1536-format plate, OD 615 nm (AID 637; in the data active = inhibition above about 30%). To be noted: yeast transport mutant growth, absorbance 615 nm, 18 h; stronger effect = higher value.
Setting [9] is: H69AR cells + 2 uM doxorubicin, measured here: viability with 2 uM doxorubicin, stronger effect = lower value.
[10] abbreviates: H69AR cells, compound alone cytotoxicity.

The source made the active and inactive calls.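 Rule for the calls, unless noted: active = Her2 level under about 52% in both replicate screens, with viability over 70% of control (limit read from the data); inconclusive = Her2 under the limit in one screen only, or viability under 70%; inactive = Her2 level above the set limit.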

`COc1cc(C(=O)Nc2ccc(-n3cnnn3)c(C)c2)cc(OC)c1OC`: the viability in assay [1] is 105%; in assay [3], 105% (inactive); in assay [4], 99.8% (inactive); in assay [5], 74% (inactive); in assay [6] (setting [9]), 98.8%; in assay [6] (setting [10]), 74%. The Her2 level in assay [2] was 95.5% (inactive). Also, the differential viability (reversal) in assay [6] (H69AR cells + 2 uM doxorubicin) was -24.8% (inactive). Moreover, the inhibition in assay [7] is -2.08% (inactive); in assay [8], -7.3% (inactive).
Consider `CN(C(=O)c1cc2sccc2n1C)C1CCCCC1`, for which the viability is 91% in assay [1]; 91% (inactive) in assay [3]; 87.7% (inactive) in assay [4]; 100% (inactive) in assay [5]; 85.7% in assay [6] (setting [9]); 100% in assay [6] (setting [10]). In assay [2], the Her2 level was 106% (inactive). The differential viability (reversal) in assay [6] (H69AR cells + 2 uM doxorubicin) was 14.7% (inactive). Further, the inhibition in assay [7] is -7.3% (inactive); in assay [8], -2.13% (inactive).
Turning to `CCN1C(=O)/C(=C2\C=Cc3ccccc3N2CC)OC1=S`, the viability in assay [1] is 95.5%; in assay [3], 95.5% (inactive); in assay [4], 85.9% (inactive); in assay [5], 72% (inactive); in assay [6] (setting [9]), 64.7%; in assay [6] (setting [10]), 72%. The Her2 level in assay [2] is 100% (inactive). Besides, the differential viability (reversal) in assay [6] (H69AR cells + 2 uM doxorubicin) was 7.3% (inactive). The results for the inhibition in assay [7] and in assay [8] were -4.23% (inactive) and 2.33% (inactive), respectively.
`CC1CCC2C(C1)c1sc(=O)[nH]c1SC2(C)C` (stereo not given): the viability in assay [1] is 85%; in assay [3], 85% (inactive); in assay [4], 60.5% (inactive); in assay [5], 106% (inactive); in assay [6] (setting [9]), 103%; in assay [6] (setting [10]) it was 106%. For the same compound, the Her2 level in assay [2] is 111% (inactive). In addition, the differential viability (reversal) in assay [6] (H69AR cells + 2 uM doxorubicin) is 2.79% (inactive). The values for the inhibition in assay [7] and in assay [8] were 0.9% (inactive) and 13.2% (inactive), respectively.
For the compound `O=C(NCCc1ccccn1)c1ccc(COc2ccccc2)o1`, the viability in assay [1] was 80%; in assay [3] it was 80% (inactive); in assay [4], 103% (inactive); in assay [5], 102% (inactive); in assay [6] (setting [9]), 95.3%; in assay [6] (setting [10]) it was 102%. Also, the Her2 level in assay [2] is 100% (inactive). Also, the differential viability (reversal) in assay [6] (H69AR cells + 2 uM doxorubicin) is 6.97% (inactive). Also, the inhibition in assay [7] was -2.99% (inactive); in assay [8], 0.33% (inactive).
Consider `CCCN1C2CCCC1CC(NC(=O)c1ccccc1F)C2` (stereo not given), for which the viability was 99% in assay [1]; 99% (inactive) in assay [3]; 94.2% (inactive) in assay [4]; 106% (inactive) in assay [5]; 86% in assay [6] (setting [9]); 106% in assay [6] (setting [10]). For the same compound, the Her2 level in assay [2] is 96.5% (inactive). Moreover, the differential viability (reversal) in assay [6] (H69AR cells + 2 uM doxorubicin) was 19.6% (inactive). In addition, the inhibition is -4.93% (inactive) in assay [7] and 5.4% (inactive) in assay [8].
As for `O=C(CSc1nc(-c2ccccc2)cs1)NC(=O)NCc1ccco1`, the viability is 86.5% in assay [1]; 86.5% (inactive) in assay [3]; 58.4% (inactive) in assay [4]; 76.7% (inactive) in assay [5]; 77.6% in assay [6] (setting [9]); 76.7% in assay [6] (setting [10]). In assay [2], the Her2 level is 77.5% (inactive). The differential viability (reversal) in assay [6] (H69AR cells + 2 uM doxorubicin) was -0.93% (inactive). The inhibition in assay [7] is -5.6% (inactive); in assay [8], 2.06% (inactive).
As for `CCOc1ccc(NCCC(=O)c2ccc3c(c2)OCO3)cc1`, the viability is 90% in assay [1]; 90% (inactive) in assay [3]; 75.7% (inactive) in assay [4]; 66.1% (inactive) in assay [5]; 79.6% in assay [6] (setting [9]); 66.1% in assay [6] (setting [10]). The Her2 level in assay [2] is 84.5% (inactive). Further, the differential viability (reversal) in assay [6] (H69AR cells + 2 uM doxorubicin) was -13.5% (inactive). The inhibition in assay [7] was -6.71% (inactive); in assay [8], -5.5% (inactive).
In the case of `CCOC(=O)c1c(C)[nH]c(C(=O)COC(=O)C2CC2C)c1C` (stereo not given), the viability in assay [1] was 117%; in assay [3], 117% (inactive); in assay [4], 99.4% (inactive); in assay [5] it was 102% (inactive); in assay [6] (setting [9]) it was 85.8%; in assay [6] (setting [10]), 102%. Further, the Her2 level in assay [2] is 116% (inactive). In assay [6] (H69AR cells + 2 uM doxorubicin), the differential viability (reversal) is 15.7% (inactive). Further, the inhibition is -4.93% (inactive) in assay [7] and 0.48% (inactive) in assay [8].
Take `CN(C(=O)c1ccccn1)c1nnc(-c2ccncc2)s1`: the viability in assay [1] is 118%; in assay [3], 118% (inactive); in assay [4], 101% (inactive); in assay [5], 108% (inactive); in assay [6] (setting [9]), 92.8%; in assay [6] (setting [10]) it was 108%. The Her2 level in assay [2] was 92.5% (inactive). Also, the differential viability (reversal) in assay [6] (H69AR cells + 2 uM doxorubicin) is 15.6% (inactive). For the same compound, the values for the inhibition in assay [7] and in assay [8] were -3.65% (inactive) and -5% (inactive), respectively.
Take `CCOC(=O)C1CCN(C(=O)CSc2n[nH]c(=O)[nH]c2=O)CC1`: the viability in assay [1] is 109%; in assay [3], 109% (inactive); in assay [4], 94.6% (inactive); in assay [5], 102% (inactive); in assay [6] (setting [9]) it was 96.7%; in assay [6] (setting [10]), 102%. In addition, the Her2 level in assay [2] was 90% (inactive). Also, the differential viability (reversal) in assay [6] (H69AR cells + 2 uM doxorubicin) is 5.61% (inactive). Also, the inhibition in assay [7] was -8.51% (inactive); in assay [8] it was 3.67% (inactive).
Turning to `Cc1cccn2c(=O)c3cc(C#N)c(=O)n(CCCN4CCOCC4)c3nc12`, the viability in assay [1] was 88.5%; in assay [3], 88.5% (inactive); in assay [4], 99.8% (inactive); in assay [5], 102% (inactive); in assay [6] (setting [9]), 82.2%; in assay [6] (setting [10]), 102%. The Her2 level in assay [2] was 85% (inactive). Also, in assay [6] (H69AR cells + 2 uM doxorubicin), the differential viability (reversal) was 20% (inactive). The inhibition in assay [7] is -3.51% (inactive); in assay [8], 1.83% (inactive).
As to `COCCCN(C(C)=O)c1nc(-c2ccccc2)cs1`, the viability was 91% in assay [1]; 91% (inactive) in assay [3]; 65.5% (inactive) in assay [4]; 94% (inactive) in assay [5]; 84.1% in assay [6] (setting [9]); 94% in assay [6] (setting [10]). Further, the Her2 level in assay [2] was 85.5% (inactive). In addition, in assay [6] (H69AR cells + 2 uM doxorubicin), the differential viability (reversal) was 9.96% (inactive). Besides, the inhibition in assay [7] is -7.81% (inactive); in assay [8], -3.17% (inactive).
In the case of `CSc1ccccc1N=CC1=C(O)CC(C)(C)CC1=O`, the viability in assay [1] is 118%; in assay [3], 118% (inactive); in assay [4], 67.1% (inactive); in assay [5], 89.2% (inactive); in assay [6] (setting [9]), 90.1%; in assay [6] (setting [10]), 89.2%. For the same compound, the Her2 level in assay [2] was 96% (inactive). For the same compound, in assay [6] (H69AR cells + 2 uM doxorubicin), the differential viability (reversal) was -0.87% (inactive). Further, the figures for the inhibition in assay [7] and in assay [8] were -4.94% (inactive) and -3.28% (inactive), respectively.

Source of the values: PubChem BioAssay.
